Source: PubChem (several laboratories)
In the library only some 12% were active in any assay of this set; here they are far more common.
L major viab: inhibitors of Leishmania major promastigote growth | Leishmania major promastigotes, resazurin fluorescence viability | hit rate 9% among 200,000 | inhibition, % at 10 µM; in the data active means inhibition above about 50%;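 further: promastigotes grown with compound for 44 hours at 28 °C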
Diaphorase inh: diaphorase inhibition or chemical oxidation counter-screen | diaphorase resazurin-to-resorufin fluorescence, NADH, 16 min; bacterial (C. kluyveri) enzyme, not human | inhibition, % at 20 µM | hit rate 0.69% among 190,000;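 active means primary screen inhibition at 20 µM above a set limit, cut at about 50% in these data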
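System: Diaphorase enzyme from Clostridium kluyveri | Amount: Enzyme working solution with 0.14 U/mL diaphorase | Benchmarks: No-NADH positive control and DMSO neutral control | Signal: Fluorescence of resorufin formed from resazurin, Ex 544/Em 590 nm | Schedule: 16-min room-temperature incubation before reading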
Diaphorase act: diaphorase activation or chemical reduction counter-screen; AID 1229; activation factor at 20 µM; hit rate 0.005% among 190,000; Diaphorase/resazurin coupled assay, resorufin fluorescence, 16 min; active compounds read high; 1 = vehicle wells, 0 = NADH-free wells;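 active means diaphorase activity raised at least twofold by the compound at 20 µM; inactive means activation factor below 2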
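Test system: Clostridium kluyveri diaphorase, purified enzyme. Buffer or medium: 50 mM HEPES pH 7.4 buffer plus MgCl2 and Tween 20. Also added: 0.114 mM NADH and 0.1 mM resazurin, final amounts. Dosing: compound 20 µM once, DMSO 1%. Schedule: 16 min enzyme reaction, ambient temperature. Detection: fluorescence of resorufin, 544 nm excitation, 590 nm emission.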
WT yeast gro inh: growth inhibition of WT yeast, mitochondrial fusion screen. hit rate 2.1% among 190,000. mitochondrial fusion phenotypic screen, WT strain. inhibition, % at 10 µM. AID 1362; in the data active means inhibition above about 58%; tested in S. cerevisiae
Cl transport mod: KCC2 (human) Cl- transport modulation; Q9H2X9; KCC2 cells, thallium flux FluoZin-2 fluorescence; B-score of Tl+ flux slope (higher = more flux/activation; lower = inhibition) at 10 µM; hit rate 2.2% among 190,000; AID 1456;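 active means thallium flux slope and its plate-corrected score both differing from the plate sample mean at a set confidence after two filtering rounds, in either direction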;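 further: slope of fluorescence scaled to starting intensity during 10 to 20 s after thallium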
Target sequence (Q9H2X9 whole entry, looked up): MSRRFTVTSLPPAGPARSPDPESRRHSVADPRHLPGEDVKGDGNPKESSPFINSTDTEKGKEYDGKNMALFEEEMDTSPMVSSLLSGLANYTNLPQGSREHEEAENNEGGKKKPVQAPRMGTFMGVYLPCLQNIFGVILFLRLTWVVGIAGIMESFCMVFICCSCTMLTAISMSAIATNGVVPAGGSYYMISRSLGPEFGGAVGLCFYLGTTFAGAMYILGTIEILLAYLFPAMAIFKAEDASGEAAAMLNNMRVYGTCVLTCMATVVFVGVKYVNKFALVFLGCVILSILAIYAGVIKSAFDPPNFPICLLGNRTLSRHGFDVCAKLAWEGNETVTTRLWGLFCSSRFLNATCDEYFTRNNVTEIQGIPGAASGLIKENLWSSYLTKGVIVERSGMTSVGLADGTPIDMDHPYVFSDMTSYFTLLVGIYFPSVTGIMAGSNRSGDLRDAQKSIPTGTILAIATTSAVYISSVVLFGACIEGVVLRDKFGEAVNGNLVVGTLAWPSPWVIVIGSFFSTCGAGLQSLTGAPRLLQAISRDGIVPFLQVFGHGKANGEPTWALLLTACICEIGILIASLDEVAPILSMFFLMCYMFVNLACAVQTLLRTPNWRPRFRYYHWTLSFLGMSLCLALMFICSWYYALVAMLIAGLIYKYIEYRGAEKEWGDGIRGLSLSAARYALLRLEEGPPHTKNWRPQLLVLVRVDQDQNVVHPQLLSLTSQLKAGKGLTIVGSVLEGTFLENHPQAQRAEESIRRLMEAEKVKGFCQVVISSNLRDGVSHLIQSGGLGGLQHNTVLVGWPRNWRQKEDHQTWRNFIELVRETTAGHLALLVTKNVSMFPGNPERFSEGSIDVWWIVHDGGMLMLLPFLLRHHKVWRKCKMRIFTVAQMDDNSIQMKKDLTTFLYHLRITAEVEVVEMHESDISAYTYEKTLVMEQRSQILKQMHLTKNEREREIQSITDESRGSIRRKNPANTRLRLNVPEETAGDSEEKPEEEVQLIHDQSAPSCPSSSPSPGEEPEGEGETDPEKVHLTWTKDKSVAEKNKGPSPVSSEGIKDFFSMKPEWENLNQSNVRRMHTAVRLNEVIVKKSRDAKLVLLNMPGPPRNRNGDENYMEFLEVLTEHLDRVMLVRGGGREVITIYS
ROMK mod: modulators of human ROMK potassium channel | P48048 | Tet-inducible ROMK, thallium flux fluorescence; actives lie on both sides | B-score at 10 µM | hit rate 2% among 130,000;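 active means signal ratio slope over the read window, or its plate-corrected B-score, at least 3 SD from the plate mean, either direction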;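 further: B-score of the F/F0 ratio slope over 7 to 12 s after thallium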
KCC2 sec1: confirmation of human KCC2 transport modulators; shares compounds with Cl transport mod; HEK293-KCC2, thallium flux, FluoZin2 fluorescence; active compounds read high; normalised thallium flux (F/F0 slope) at 10 µM; hit rate 15% among 3,700;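 active means thallium flux slope above the same plate's solvent-only control mean plus 3 SD; inconclusive means the two replicate wells disagree; inactive means no significant difference from solvent-only control wells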
KCC2 bumet counter: thallium flux despite bumetanide block in KCC2 cells, secondary assay 3 | shares compounds with Cl transport mod | HEK293-KCC2 + bumetanide/ouabain, thallium flux FluoZin2; active compounds read high | normalized thallium flux at 10 µM | hit rate 49% among 3,700;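 active means thallium entry rate above the same plate's blocked-transporter control wells by more than 3 SD; inconclusive means the two repeat wells disagree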;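 further: raw slope of fluorescence over initial fluorescence between 10 and 20 s after thallium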
KCC2 sec2: confirmation of human KCC2 transport modulators | shares compounds with Cl transport mod | HEK293-KCC2, thallium flux FluoZin2 fluorescence; actives lie on both sides; F/F0 rise rate, 10–20 s post-thallium | normalized thallium flux at 10 µM | hit rate 23% among 3,700;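 active means thallium flux slope more than 3 SD above or below the plate's solvent-only control mean, mostly below; inconclusive means the two repeat wells disagreed; inactive means no significant shift from solvent-only controls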
HEK293 Tl flux: counter-screen for KCC2 modulators: effect in parental HEK293 cells. shares compounds with Cl transport mod. thallium flux FluoZin2, ouabain; baseline-ratio fluorescence slope, 10–20 s after thallium. thallium flux rate (normalised fluorescence) at 10 µM. hit rate 46% among 3,700. AID 1716;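 active means thallium flux rate significantly above the same plate's solvent-only control wells, beyond their mean plus 3 SD; inconclusive means the two replicate wells gave conflicting results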
KCC2 ouabain: KCC2 (human) modulation, ouabain retest; shares compounds with Cl transport mod; HEK293-KCC2, thallium flux FluoZin2 fluorescence; bidirectional: low = inhibitor, high = activator; raw Tl+ flux slope (below DMSO = inhibition, above = activation) at 10 µM; hit rate 48% among 3,700; AID 1717;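 active means thallium flux slope beyond 3 SD from same-plate DMSO control mean in most replicates, usually higher, sometimes lower; inconclusive means repeat tests gave conflicting results; inactive means no significant difference from controls in most replicates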;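 further: slope of initial-normalized fluorescence between seconds 10 and 20 after thallium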
HEK293 Tl flux2: acts in parental HEK cells, second KCC2 counter-screen. hit rate 33% among 3,700. HEK293 parental, thallium flux FluoZin-2 fluorescence slope. shares compounds with Cl transport mod. thallium flux slope at 10 µM. AID 1718;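 active means thallium flux slope above the same plate's solvent-control mean plus 3 SD in both duplicate wells; inconclusive means duplicate wells that disagreed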;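 further: run without ouabain in cells lacking the KCC2 cotransporter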
Large screens that a line does not name were inactive (follow-up assays come after a bar, where shown).

O=C(NCc1ccc(Cl)cc1)c1n[nH]c([N+](=O)[O-])c1Cl	Cl transport mod -3.8 | KCC2 sec1 inactive | KCC2 bumet counter 0.0057 | KCC2 sec2 inconclusive | HEK293 Tl flux inconclusive | KCC2 ouabain inactive | HEK293 Tl flux2 inactive
CCNC(=S)N1CCC(C(N)=O)CC1	none (no result: L major viab, Diaphorase inh, Diaphorase act, WT yeast gro inh)
Cc1cccc(NC(=S)NNC(=S)NC2CCCCC2)c1C	Cl transport mod 4 | KCC2 sec1 inactive | KCC2 bumet counter 0.012 | KCC2 sec2 inactive | HEK293 Tl flux 0.0094 | KCC2 ouabain inconclusive | HEK293 Tl flux2 inactive
COc1ccc(/C=C/C(=O)NCCSCc2ccco2)cc1	none
CN1CCN(C2=C(Cl)C(=O)N(c3cccc(Cl)c3)C2=O)CC1	none
O=C(COc1ccc(Cl)cc1Cl)NNC(=S)NC(=O)c1ccco1	Cl transport mod 69.8 (no result: L major viab, Diaphorase inh, Diaphorase act, WT yeast gro inh) | KCC2 sec1 0.0302 | KCC2 bumet counter 0.118 | KCC2 sec2 inactive | HEK293 Tl flux inconclusive | KCC2 ouabain 0.076 | HEK293 Tl flux2 0.03
COc1cc(Cl)c(S(=O)(=O)NCc2cccnc2)cc1Cl	none (no result: ROMK mod)
CC(C)N(C)C(=O)C(=O)c1cccn1-c1cccc(Cl)c1C#N	none
COc1ccc(-c2nc(CS(=O)CC(=O)NCc3cccnc3)c(C)o2)cc1 (stereo not given)	none (no result: ROMK mod)
COc1ccccc1NC(=O)CCC(=O)Nc1nnc(C(F)(F)F)s1	none (no result: Cl transport mod)
CC(/C=N/NC(=O)NC1CCCCC1)=C\c1ccccc1	none
CC(Sc1nnc2ccccn12)C(=O)Nc1ccc2c(c1)OCCO2 (stereo not given)	none (no result: Cl transport mod) | KCC2 sec1 inactive | KCC2 bumet counter inactive | KCC2 sec2 inactive | HEK293 Tl flux inactive | KCC2 ouabain inactive | HEK293 Tl flux2 inactive
Cc1ccc(Nc2nc3ccccc3c(=O)s2)cc1C	Cl transport mod 17 | KCC2 sec1 inactive | KCC2 bumet counter 0.031 | KCC2 sec2 0.043 | HEK293 Tl flux 0.026 | KCC2 ouabain 0.039 | HEK293 Tl flux2 0.028
N#C/C(=C(/O)COC(=O)c1ccccc1O)c1nc2ccccc2s1	Cl transport mod -5.1 | KCC2 sec1 inactive | KCC2 bumet counter inactive | KCC2 sec2 inactive | HEK293 Tl flux inactive | KCC2 ouabain 0.016 | HEK293 Tl flux2 inactive
CCC(C)NC(=O)CCSc1ccc(C)cc1 (stereo not given)	none
CCC(CC)NC(=O)c1cccc(Oc2ccccc2)c1	none
N#CC(C#N)=C(Nc1ccc(F)cc1)SCc1cccc(F)c1	Cl transport mod -5.05 | KCC2 sec1 inactive | KCC2 bumet counter inconclusive | KCC2 sec2 0.0247 | HEK293 Tl flux inconclusive | KCC2 ouabain 0.014 | HEK293 Tl flux2 0.00905
CC(C)Nc1nnc(SCC(=O)NCc2ccc3c(c2)OCO3)s1	none
Cc1cc2cc(CCNC(=O)C(C)C)c(=O)[nH]c2cc1C	none (no result: Diaphorase inh, Diaphorase act, WT yeast gro inh, ROMK mod)
Cc1ccc(-n2c(-c3cccc(C)c3)n[nH]c2=S)cc1	Cl transport mod 5.8 (no result: ROMK mod) | KCC2 sec1 inactive | KCC2 bumet counter 0.02 | KCC2 sec2 inactive | HEK293 Tl flux 0.014 | KCC2 ouabain 0.021 | HEK293 Tl flux2 0.017
C=C(C)CNC(=S)N=Nc1c(O)[nH]c2ccc([N+](=O)[O-])cc12	L major viab 78, Cl transport mod 14 | KCC2 sec1 inactive | KCC2 bumet counter 0.021 | KCC2 sec2 inactive | HEK293 Tl flux 0.024 | KCC2 ouabain 0.027 | HEK293 Tl flux2 0.014
COc1cccc(CNC(=O)CSc2ccc(-c3cccs3)nn2)c1	Cl transport mod -3.17 | KCC2 sec1 inactive | KCC2 bumet counter inactive | KCC2 sec2 inconclusive | HEK293 Tl flux inactive | KCC2 ouabain inactive | HEK293 Tl flux2 inactive
CC(C)(C)NC(=O)C(=O)NNC(=O)C12CC3CC(CC(C3)C1)C2	Cl transport mod 5.92 | KCC2 sec1 inconclusive | KCC2 bumet counter 0.0452 | KCC2 sec2 0.0364 | HEK293 Tl flux 0.0286 | KCC2 ouabain 0.0384 | HEK293 Tl flux2 0.0232
COc1cc(NC(=S)NC(=O)c2cccs2)ccc1NC(=O)C(C)C	Cl transport mod 5.1 | KCC2 sec1 inactive | KCC2 bumet counter 0.024 | KCC2 sec2 inactive | HEK293 Tl flux 0.01 | KCC2 ouabain inconclusive | HEK293 Tl flux2 0.011
CC1(C)CC(=O)/C(=C(\O)c2ccccc2)C(=NCCc2ccccc2)C1	none
CC(C)n1c(SCC(=O)Nc2ccccc2N2CCOCC2)nc2c1c(=O)n(C)c(=O)n2C	none (no result: Cl transport mod, ROMK mod) | KCC2 sec1 inactive | KCC2 bumet counter inactive | KCC2 sec2 inactive | HEK293 Tl flux inactive | KCC2 ouabain inactive | HEK293 Tl flux2 inactive
COC(=O)C1=C(C)N=C2SC(C)C(=O)N2C1c1cccc(F)c1 (stereo not given)	none (no result: Cl transport mod)
Oc1ccc(/C=N/Nc2ccnc3cc(Cl)ccc23)c(O)c1	none (no result: L major viab, Diaphorase inh, Diaphorase act, WT yeast gro inh, ROMK mod)
Cc1c(S(=O)(=O)Nc2ccc3c(c2)OCCO3)c(=O)n(C)c(=O)n1C	none (no result: ROMK mod)
CC(NC(=O)COC(=O)CC(c1ccccc1)c1ccccc1)c1ccccc1 (stereo not given)	Cl transport mod -4.73 (no result: ROMK mod) | KCC2 sec1 inactive | KCC2 bumet counter inactive | KCC2 sec2 inactive | HEK293 Tl flux 0.00532 | KCC2 ouabain inactive | HEK293 Tl flux2 inconclusive
CCOC(=O)C1(CCCc2ccccc2)CCN(Cc2cnc(C)s2)CC1	L major viab 77.4, Cl transport mod -4.91 | KCC2 sec1 inconclusive | KCC2 bumet counter inactive | KCC2 sec2 inconclusive | HEK293 Tl flux inactive | KCC2 ouabain inactive | HEK293 Tl flux2 inactive
CCC(Sc1nc(C)cc(=O)[nH]1)C(=O)Nc1sc2c(c1C#N)CCCC2 (stereo not given)	none (no result: Cl transport mod) | KCC2 sec1 inactive | KCC2 bumet counter inactive | KCC2 sec2 0.0256 | HEK293 Tl flux inactive | KCC2 ouabain inactive | HEK293 Tl flux2 inactive
O=C(c1ccc(COc2ccccc2Br)o1)N1CCCCCC1	none (no result: Cl transport mod) | KCC2 sec1 inactive | KCC2 bumet counter 0.0033 | KCC2 sec2 inconclusive | HEK293 Tl flux 0.0063 | KCC2 ouabain 0.016 | HEK293 Tl flux2 inconclusive
Cc1cc(C)n(-c2nc3sc4c(c3c(=O)[nH]2)CCCC4)n1	L major viab 99, WT yeast gro inh 73, Cl transport mod 42 | KCC2 sec1 inactive | KCC2 bumet counter 0.1 | KCC2 sec2 0.098 | HEK293 Tl flux 0.1 | KCC2 ouabain 0.089 | HEK293 Tl flux2 0.069
